# Experimental data taken from ChEMBL document CHEMBL4359825, “Synthesis of novel S-linked dihydroartemisinin derivatives and evaluation of their anticancer activity” (Eur J Med Chem, 2019).
# Calls of active or inactive are those of the source. The calls are words filed in the database; no cut-off is given here.
# Tests used:
# PC-3 [1] = assay: Cell cycle arrest in human PC3 cells assessed as accumulation at G0/G1 phase at 3 uM measured after 48 hrs by RNase/propidium iodide staining based flow cytometry analysis (reference value: 42.59 %); format: functional
# PC-3 [2] = assay: Cell cycle arrest in human PC3 cells assessed as accumulation at S phase at 3 uM measured after 48 hrs by RNase/propidium iodide staining based flow cytometry analysis (reference value: 22.40 %); format: functional
# MDA-MB-231 = assay: Anticancer activity against human MDA-MB-231 cells assessed as reduction in cell viability measured after 72 hrs by MTT assay; format: functional, cell-based; conditions: MDA-MB-231, 72 h
# [3] = molecular target: Peptidyl-prolyl cis-trans isomerase NIMA-interacting 1 (Homo sapiens) (UniProt Q13526); assay: Inhibition of Pin1 in human PC3 cells assessed as downregulation of cyclin D1 measured after 72 hrs by Western blot analysis; format: cell-based
# In short: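 PC-3 cells (1.25×10^5 per well) exposed 72 h to 0.1, 0.3, 1, 3 or 10 μM; lysed in 2× SDS buffer, sonicated, BCA-quantified; 20-25 μg protein on 12% SDS gel, PVDF, 5% BSA block, primary antibody overnight, secondary 1 h; ECL detection, β-actin loading control.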
# PC-3 [4] = assay: Induction of apoptosis in human PC3 cells assessed as decrease in pro-caspase-9 level after 72 hrs by Western blot analysis; format: functional, cell-based
# In short: (§1)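 Western blot: PC-3 seeded 1.25 × 10^5/well, exposed to 0.1–10 μM for 72 h. Lysed in 2× SDS buffer and sonicated; 20–25 μg protein run on 12% SDS gel, transferred to PVDF, blocked in 5% BSA/TBST. Primary antibodies overnight, secondary 1 h; ECL detection, β-actin loading control.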
# PC-3 [5] = assay: Antimigratory activity against human PC3 cells assessed as reduction in cell migration at 3 to 10 uM measured after 48 hrs by transwell assay; format: functional, cell-based
# In short: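 Transwell migration through 8.0 μm polycarbonate membranes: 40,000 PC-3 cells in serum-free medium in the upper chamber with 3 or 10 μM; RPMI-1640 with 10% FBS below. After 48 h, non-migrated cells swabbed off. Migrated cells fixed in 75% ethanol for 10 min, Hoechst stained and counted per field versus DMSO.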
# PC-3 [6] = assay: Cell cycle arrest in human PC3 cells assessed as accumulation at G0/G1 phase at 10 uM measured after 48 hrs by RNase/propidium iodide staining based flow cytometry analysis (reference value: 42.59 %); format: functional
# PC-3 [7] = assay: Induction of cell death in human PC3 cells measured after 72 hrs by propidium iodide staining based flow cytometry analysis; format: functional
# In short: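 PC-3 cells in six-well plates exposed to 3 or 10 μM for 72 h, 0.1% DMSO vehicle as control; cells harvested, PBS-washed, stained with propidium iodide (5 μg/mL) 20 min at 4 °C; percentage dead cells read by flow cytometry; t-test against vehicle.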
# PC-3 [8] = assay: Cell cycle arrest in human PC3 cells assessed as accumulation at G2/M phase at 10 uM measured after 48 hrs by RNase/propidium iodide staining based flow cytometry analysis (reference value: 34.95 %); format: functional
# PC-3 [9] = assay: Anticlonogenic activity against human PC3 cells assessed as reduction in colony formation incubated for 72 hrs supplemented with fresh medium containing measured after 15 days by colony formation assay; format: functional, cell-based
# In short: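 Clonogenic assay: PC-3 seeded at 500 cells/well in six-well plates, allowed to adhere overnight, then treated. Medium and compound renewed every 72 h over 15 days. Colonies fixed with 3.7% formaldehyde for 20 min, stained with 0.4% crystal violet and counted. Three experiments, each in quadruplicate, expressed as fold change versus control.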
# PC-3 [10] = assay: Induction of apoptosis in human PC3 cells assessed as cell shrinkage at 3 to 10 uM after 72 hrs by phase contrast microscopy; format: functional, cell-based
# In short: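 PC-3 cells in exponential growth exposed to 3 or 10 μM for 72 h, washed gently with PBS, and apoptotic morphology recorded by phase-contrast microscopy.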
# PC-3 [11] = assay: Downregulation of cMyc in human PC3 cells at 3 to 10 uM measured after 72 hrs by Western blot analysis; format: functional, cell-based; in short: as §1
# A549 = assay: Anticancer activity against human A549 cells assessed as cell viability measured after 72 hrs by MTT assay (reference value: 100 +/- 9.6 %); format: functional; set-up: concentration or dose not given beside the values
# [12] = molecular target: Peptidyl-prolyl cis-trans isomerase NIMA-interacting 1 (Homo sapiens) (UniProt Q13526); assay: Inhibition of proteasome mediated Pin1 in human PC3 cells at 10 uM measured after 72 hrs in presence of MG132; format: cell-based
# PC-3 [13] = assay: Antimigratory activity against human PC3 cells assessed as reduction in cell migration at 10 uM measured upto 24 hrs in presence of pan-caspase inhibitor Z-VAD-fmk by scratch wound healing assay; format: functional, cell-based
# In short: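 PC-3 monolayers pretreated 2 h with pan-caspase inhibitor Z-VAD-FMK (10 μM) before scratching and treatment with test agent. Wound closure imaged by phase contrast at 0, 12 and 24 h.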
# PC-3 [14] = assay: Induction of apoptosis in human PC3 cells assessed as decrease in pro-caspase-3 level after 72 hrs by Western blot analysis; format: functional, cell-based; in short: as §1
# PC-3 [15] = assay: Cell cycle arrest in human PC3 cells assessed as accumulation at S phase at 10 uM measured after 48 hrs by RNase/propidium iodide staining based flow cytometry analysis (reference value: 22.40 %); format: functional
# PC-3 [16] = assay: Antiproliferative activity against human PC3 cells assessed as reduction in cell viability upto 10 uM incubated for 24 hrs by MTT assay; format: functional, cell-based
# PC-3 [17] = assay: Induction of apoptosis in human PC3 cells assessed as decrease in mitochondrial membrane potential at 3 to 10 uM after 48 hrs by JC-1 staining based fluorescence microscopy analysis; format: functional, cell-based
# In short: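 PC-3 cells exposed to 3 or 10 μM for 48 h, then stained with JC-1 (10 μM) for 30 min in the dark. Mitochondrial potential judged by red/green fluorescence under a fluorescence microscope.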
# PC-3 [18] = assay: Induction of apoptosis in human PC3 cells assessed as nuclear condensation at 3 to 10 uM after 72 hrs by Hoechst 33342 staining based fluorescence microscopy; format: functional, cell-based
# In short: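 PC-3 cells treated 72 h with 3 or 10 μM, stained with Hoechst 33342 for 15 min at room temperature in the dark, washed with PBS, and nuclei examined by fluorescence microscopy for condensation.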
# PC-3 [19] = assay: Anticancer activity against human PC3 cells assessed as reduction in cell viability measured after 72 hrs by MTT assay; format: functional, cell-based; conditions: PC-3, 72 h
# PC-3 [20] = assay: Antimigratory activity against human PC3 cells assessed as reduction in cell migration at 3 to 10 uM measured upto 24 hrs by scratch wound healing assay; format: functional, cell-based
# In short: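 Wound healing: PC-3 seeded 3 × 10^5/well, grown to a monolayer at 37 °C, 5% CO2. Scratch made with a pipette tip, detached cells washed off, then 3 or 10 μM added.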
# PC-3 [21] = assay: Downregulation of cyclinB1 mRNA expression in human PC3 cells at 3 to 10 uM measured after 72 hrs by TRIzol dye based RT-PCR analysis; format: functional, cell-based
# In short: (§2)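 PC-3 (1.25 × 10^5/well) treated 72 h with 3 or 10 μM. Total RNA extracted with TRIzol; cDNA made from 2 μg RNA. SYBR qPCR: 95 °C 10 min, then 40 cycles of 95 °C/60 °C. Expression normalised to GAPDH by 2^-ΔΔCt; three experiments.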
# PC-3 [22] = assay: Downregulation of E2F1 mRNA expression in human PC3 cells at 3 to 10 uM measured after 72 hrs by TRIzol dye based RT-PCR analysis; format: functional, cell-based; in short: as §2
# HepG2 = assay: Anticancer activity against human HepG2 cells assessed as cell viability measured after 72 hrs by MTT assay (reference value: 100 +/- 6.5 %); format: functional; set-up: concentration or dose not given beside the values
# Peptidyl-prolyl cis-trans isomerase NIMA-interacting 1 (Homo sapiens), sequence (Q13526 whole entry): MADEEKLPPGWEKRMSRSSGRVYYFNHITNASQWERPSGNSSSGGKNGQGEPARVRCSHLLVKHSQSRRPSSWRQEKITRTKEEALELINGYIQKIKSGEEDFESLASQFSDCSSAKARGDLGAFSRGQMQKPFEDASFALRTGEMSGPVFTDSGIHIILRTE
smiles,measurement,setting,value
COC(=O)Cc1ccc(S[C@@H]2O[C@@H]3O[C@@]4(C)CC[C@H]5[C@H](C)CC[C@@H]([C@H]2C)[C@@]35OO4)cc1,Activity,PC-3 [1],54.49%
same,Activity,PC-3 [2],13.26%
same,IC50,MDA-MB-231,9.03 µM
same,inhibition,[3],Dose-dependent effect
same,Activity,PC-3 [4],Dose-dependent effect
same,Activity,PC-3 [5],Active
same,Activity,PC-3 [6],53.71%
same,Activity,PC-3 [7],Dose-dependent effect
same,Activity,PC-3 [8],32.19%
same,Activity,PC-3 [9],Dose-dependent effect
same,Activity,PC-3 [10],Active
same,Activity,PC-3 [11],Active
same,Activity,A549,68%
same,inhibition,[12],inactive
same,inhibition,PC-3 [13],inactive
same,Activity,PC-3 [14],Dose-dependent effect
same,Activity,PC-3 [15],13.21%
same,Activity,PC-3 [16],inactive
same,Activity,PC-3 [17],Active
same,Activity,PC-3 [18],Active
same,IC50,PC-3 [19],6.13 µM
same,Activity,PC-3 [20],Active
same,Activity,PC-3 [21],Active
same,Activity,PC-3 [22],Active
same,Activity,HepG2,50%
